The record followed here is ChEMBL document CHEMBL1126849, “Synthesis of A-ring fluorinated derivatives of (17 alpha,20E/Z)-[125I]iodovinylestradiols: effect on receptor binding and receptor-mediated target tissue uptake” (J Med Chem, 1993).

What all share (conditions): in vivo
In series [1] the test system is Rattus norvegicus. As to the kind of experiment: Biodistribution in blood of immature femalee rat after 1 hr administration of 3 micro Ci (111 kBq) in the presence of (+E2). The format is ADME, organism-based. An outline of the steps:
(§1)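 Immature female Long Evans rats (21–24 days, 45–70 g), unanesthetized in retention cages, given 3 µCi (111 kBq) 125I-labeled steroid i.v. via lateral tail vein. Vehicle was ethanol diluted in saline containing 1% Tween-80, giving 9% ethanol final. The blocking group received 60 µg unlabeled estradiol co-injected. Rats were killed under ether by axillary bleeding, and tissues were KCl-washed and gamma-counted. Data are %ID/g, mean ± SE, n=3–5.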

Series [2] concerns Rattus norvegicus. As to the kind of experiment: Biodistribution in fat of Immature Female rat after 5 hour administration of 3 micro Ci (111 kBq) in the absence of 60 microg estradiol. The format is ADME, organism-based, Adipose tissue. An outline of the steps:
as §1

Series [3] relates to Rattus norvegicus. Kind of series: Biodistribution in uterus / blood of Immature Female rat after 3 hour administration of 3 micro Ci (111 kBq) in the absence of 60 microg estradiol. Type of series: ADME, organism-based. An outline of the steps: (§2)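 Same in vivo procedure: immature female Long Evans rats (21–24 days), three to five per group, 3 μCi (111 kBq) tracer i.v. via tail vein in 9% ethanol/saline/1% Tween-80, ± 60 μg estradiol co-injected at 1 h. Uterus %ID/g (gamma counting) divided by blood, or by nontarget organ (muscle, spleen, lungs), %ID/g to give ratios.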

The subject of series [4] is Rattus norvegicus. Kind of series: Biodistribution in kidney of Immature Female rat after 1 hr administration of 3 micro Ci (111 kBq) in the absence of 60 microg estradiol. The format is ADME, organism-based. An outline of the steps:
as §1

For series [5], the system named is Rattus norvegicus. As to the kind of experiment: Biodistribution in blood of Immature Female rat after 5 hour administration of 3 micro Ci (111 kBq) in the absence of 60 microg estradiol. The format is ADME, organism-based. An outline of the steps:
as §1

In series [6] the test system is Rattus norvegicus. Kind of series: Biodistribution in uterus / spleen, muscle, lungs of Immature Female rat after 5 hour administration of 3 micro Ci (111 kBq) in the absence of 60 microg estradiol. The format is ADME, organism-based. An outline of the steps:
as §2

Series [7] deals with Rattus norvegicus. As to the kind of experiment: Biodistribution in fat of Immature Female rat after 3 hour administration of 3 micro Ci (111 kBq) in the absence of 60 microg estradiol. The format is ADME, organism-based, Adipose tissue. An outline of the steps:
as §1

In series [8] the test system is Rattus norvegicus. As to the kind of experiment: Biodistribution in fat of Immature Female rat after 1 hr administration of 3 micro Ci (111 kBq) in the absence of 60 microg estradiol. The format is ADME, organism-based, Adipose tissue. An outline of the steps: as §1
Series [9] relates to Rattus norvegicus. As to the kind of experiment: Biodistribution in spleen of Immature Female rat after 1 hr administration of 3 micro Ci (111 kBq) in the absence of 60 microg estradiol. The format is ADME, organism-based. An outline of the steps:
(§3)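 Immature female Long Evans rats (21–24 days, 45–70 g), three to five per group, given 125I-labeled steroid (3 μCi, 111 kBq) by lateral tail vein without anesthesia. Vehicle: ethanol diluted in saline with 1% Tween-80, final ethanol 9%, 0.22 μm filtered. +E2 groups received 60 μg unlabeled estradiol co-injected. Killed under ether at set times; tissues KCl-washed, blotted, weighed, gamma counted; %ID/g, mean with SE.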

Series [10] has as its system Rattus norvegicus. As to the kind of experiment: Biodistribution in spleen of Immature Female rat after 1 hr administration of 3 micro Ci (111 kBq) in the presence of (+E2). The format is ADME, organism-based. An outline of the steps: as §3
The subject of series [11] is Rattus norvegicus. Kind of series: Biodistribution in blood of Immature Female rat after 1 hr administration of 3 micro Ci (111 kBq) in the absence of 60 microg estradiol. The format is ADME, organism-based. An outline of the steps:
as §1

Series [12] has as its system Rattus norvegicus. Kind of series: Biodistribution in muscle of Immature Female rat after 1 hr administration of 3 micro Ci (111 kBq) in the presence of (+E2). The format is ADME, organism-based, Muscle tissue. An outline of the steps: as §3
Series [13] relates to Rattus norvegicus. As to the kind of experiment: Biodistribution in uterus / blood of Immature Female rat after 1 hr administration of 3 micro Ci (111 kBq) in the presence of (+E2). Type of series: ADME, organism-based. An outline of the steps: as §2
Series [14] has as its system Rattus norvegicus. As to the kind of experiment: Biodistribution in blood of Immature Female rat after 12 hour administration of 3 micro Ci (111 kBq) in the absence of 60 microg estradiol. Type of series: ADME, organism-based. An outline of the steps: as §1
The test system of series [15] is Rattus norvegicus. As to the kind of experiment: Biodistribution in uterus of Immature Female rat after 5 hour administration of 3 micro Ci (111 kBq) in the absence of 60 microg estradiol. The format is ADME, organism-based. An outline of the steps:
(§4)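 Immature female Long Evans rats (21–24 days, 45–70 g), 3–5 per group, unanesthetized in retention cages, given 3 μCi (111 kBq) 125I-labeled steroid by lateral tail vein. Vehicle: ethanol diluted with saline containing 1% Tween-80, final ethanol 9%. +E2 group co-injected 60 μg unlabeled estradiol (1 h only). Killed under ether; tissues KCl-washed, weighed, gamma-counted. Output: %ID/g (mean, SE) and uterus to blood or nontarget (muscle, spleen, lungs) ratios.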

In series [16] the test system is Rattus norvegicus. Kind of series: Biodistribution in uterus / spleen, muscle, lungs of Immature Female rat after 12 hour administration of 3 micro Ci (111 kBq) in the absence of 60 microg estradiol. The format is ADME, organism-based. An outline of the steps: as §2
The test system of series [17] is Rattus norvegicus. As to the kind of experiment: Biodistribution in lungs of Immature Female rat after 1 hr administration of 3 micro Ci (111 kBq) in the presence of (+E2). The format is ADME, organism-based, Lung. An outline of the steps:
as §1

Series [18] concerns Rattus norvegicus. Kind of series: Biodistribution in thyroid of Immature Female rat after 5 hour administration of 3 micro Ci (111 kBq) in the absence of 60 microg estradiol. The format is ADME, organism-based, Thyroid gland. An outline of the steps:
as §3

The test system of series [19] is Rattus norvegicus. As to the kind of experiment: Biodistribution in blood of Immature Female rat after 1 hr administration of 3 micro Ci (111 kBq) in the presence of (+E2). The format is ADME, organism-based. An outline of the steps: as §1
For series [20], the system named is Rattus norvegicus. Kind of series: Biodistribution in uterus / blood of Immature Female rat after 12 hour administration of 3 micro Ci (111 kBq) in the absence of 60 microg estradiol. Type of series: ADME, organism-based. An outline of the steps:
as §2

In series [21] the test system is Rattus norvegicus. As to the kind of experiment: Biodistribution in uterus / spleen, muscle, lungs of Immature Female rat after 1 hr administration of 3 micro Ci (111 kBq) in the absence of 60 microg estradiol. Type of series: ADME, organism-based. An outline of the steps:
as §2

Series [22] deals with Rattus norvegicus. As to the kind of experiment: Biodistribution in kidney of Immature Female rat after 1 hr administration of 3 micro Ci (111 kBq) in the presence of (+E2). The format is ADME, organism-based. An outline of the steps:
as §1

For series [23], the system named is Rattus norvegicus. Kind of series: Biodistribution in muscle of Immature Female rat after 12 hour administration of 3 micro Ci (111 kBq) in the absence of 60 microg estradiol. Type of series: ADME, organism-based, Muscle tissue. An outline of the steps: as §3
For series [24], the system named is Rattus norvegicus. As to the kind of experiment: Biodistribution in spleen of Immature Female rat after 12 hour administration of 3 micro Ci (111 kBq) in the absence of 60 microg estradiol. The format is ADME, organism-based. An outline of the steps: as §3
The test system of series [25] is Rattus norvegicus. Kind of series: Biodistribution in liver of Iimmature female rat after 1 hr administration of 3 micro Ci (111 kBq) in the presence of (+E2). The format is ADME, organism-based. An outline of the steps: as §1
Series [26] relates to Rattus norvegicus. Kind of series: Biodistribution in uterus/spleen, muscle, lungs of immature female rat after 12 hour administration of 3 micro Ci (111 kBq) in the absence of 60 microg estradiol. The format is ADME, organism-based. An outline of the steps:
as §4

The test system of series [27] is Rattus norvegicus. Kind of series: Biodistribution in uterus/spleen, muscle, lungs of immature female rat after 1 hr administration of 3 micro Ci (111 kBq) in the presence of (+E2). The format is ADME, organism-based. An outline of the steps: as §4
Series [28] deals with Rattus norvegicus. As to the kind of experiment: Biodistribution in uterus/spleen, muscle, lungs of immature female rat after 1 hr administration of 3 micro Ci (111 kBq) in the absence of 60 microg estradiol. The format is ADME, organism-based. An outline of the steps:
as §4

The subject of series [29] is Rattus norvegicus. Kind of series: Biodistribution in uterus/spleen, muscle, lungs of immature female rat after 5 hour administration of 3 micro Ci (111 kBq) in the absence of 60 microg estradiol. Type of series: ADME, organism-based. An outline of the steps:
as §4

Series [30] deals with Rattus norvegicus. As to the kind of experiment: Biodistribution in liver of Iimmature female rat after 3 hour administration of 3 micro Ci (111 kBq) in the absence of 60 microg estradiol. The format is ADME, organism-based. An outline of the steps: as §1
Series [31] deals with Rattus norvegicus. As to the kind of experiment: Biodistribution in uterus/blood of immature female rat after 12 hour administration of 3 micro Ci (111 kBq) in the absence of 60 microg estradiol. Type of series: ADME, organism-based. An outline of the steps:
as §4

Regarding `CO[C@H]1C[C@@]2(C)[C@@H](CC[C@@]2(O)/C=C\I)[C@@H]2CCc3c(ccc(O)c3F)[C@H]21`, in the series with Rattus norvegicus [1], the ID/g was 0.81%.
`CO[C@H]1C[C@@]2(C)[C@@H](CC[C@@]2(O)/C=C/I)[C@@H]2CCc3c(ccc(O)c3F)[C@H]21`: the ID/g was 1.69% in the series with Rattus norvegicus [2]; 44.23% in the series with Rattus norvegicus [3]; 2.03% with Rattus norvegicus [4]; 0.17% with Rattus norvegicus [5]; 26.5% in the series with Rattus norvegicus [6]; 2.04% in the series on Rattus norvegicus [7]. The ID/g in the series with Rattus norvegicus [8] is given as 2.68%; in the series on Rattus norvegicus [9] it was 0.79%; with Rattus norvegicus [10], 0.78%; with Rattus norvegicus [11] it was 0.26%; in the series with Rattus norvegicus [12], 0.91%; in the series with Rattus norvegicus [13], 3.57%. The ID/g was found to be 0.1% with Rattus norvegicus [14]; 12.04% in the series on Rattus norvegicus [15]; 50.9% in the series on Rattus norvegicus [16]; 1.95% with Rattus norvegicus [17]; 274% in the series on Rattus norvegicus [18]; 0.28% with Rattus norvegicus [19]. Moreover, the ID/g with Rattus norvegicus [20] is on record as 122.53%; in the series on Rattus norvegicus [21] it was 9.17%; in the series with Rattus norvegicus [22], 1.28%; in the series on Rattus norvegicus [23] it was 0.25%; with Rattus norvegicus [24], 0.22%.
Take `CO[C@H]1C[C@@]2(C)[C@@H](CC[C@@]2(O)/C=C/I)[C@@H]2CCc3cc(O)c(F)cc3[C@H]21`: the ID/g in the series on Rattus norvegicus [25] came to 4.4%.
Regarding `CO[C@H]1C[C@@]2(C)[C@@H](CC[C@@]2(O)/C=C\I)[C@@H]2CCc3cc(O)c(F)cc3[C@H]21`, the ID/g in the series on Rattus norvegicus [2] stood at 0.66%; with Rattus norvegicus [3], 21.19%; in the series with Rattus norvegicus [4], 1.56%; in the series on Rattus norvegicus [5], 0.34%; in the series on Rattus norvegicus [6] it was 25.79%; with Rattus norvegicus [7], 1.15%. Besides, the ID/g was found to be 1.71% with Rattus norvegicus [8]; 0.59% in the series with Rattus norvegicus [9]; 5.3% in the series with Rattus norvegicus [10]; 0.54% with Rattus norvegicus [11]; 2.3% in the series on Rattus norvegicus [12]; 1.12% with Rattus norvegicus [13]. Further, the ID/g was 0.17% in the series with Rattus norvegicus [14]; 8.81% in the series with Rattus norvegicus [15]; 33.82% in the series with Rattus norvegicus [16]; 1.52% with Rattus norvegicus [17]; 1210% in the series on Rattus norvegicus [18]; 0.87% in the series with Rattus norvegicus [19]. Besides, the ID/g was found to be 50.35% with Rattus norvegicus [20]; 13.04% in the series with Rattus norvegicus [21]; 2.83% with Rattus norvegicus [22]; 0.1% with Rattus norvegicus [23]; 0.22% in the series on Rattus norvegicus [24].
Regarding `C[C@]12CC[C@@H]3c4cc(F)c(O)cc4CC[C@H]3[C@@H]1CC[C@@]2(O)/C=C/I`, the ID/g with Rattus norvegicus [26] is listed as 1.25%; in the series on Rattus norvegicus [27], 0.81%; in the series with Rattus norvegicus [28], 1.42%; in the series with Rattus norvegicus [29], 1.14%; in the series with Rattus norvegicus [30], 2.87%; in the series with Rattus norvegicus [31], 0.92%.
